Columns and labels:
[1] = Inhibition of pig coronary artery cAMP-specific phosphodiesterase; design: species or system Sus scrofa; conditions: read-out: I50
Outline: (§1)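 Separated peak I and peak II phosphodiesterase forms prepared from pig coronary arteries. Compounds were added from 30% Me2SO, giving 3% Me2SO final in all tubes, including controls and blanks. I50 was read from concentration-inhibition curves over 10^-7 to 10^-4 M, or to 10^-3 M if soluble.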

[2] = Inhibition of Peak I phosphodiesterase from pig coronary arteries; design: species or system Sus scrofa; conditions: read-out: I50
Outline: as §1, with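 “arteries. Hydrolysis of 1 µM cyclic nucleotide substrate was measured at 30 °C for 30 min, with enzyme diluted to give 10-20% hydrolysis without inhibitor.” for “arteries.”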

Sus scrofa [3] = organism: Sus scrofa; test: Inhibition of Peak II phosphodiesterase from pig coronary arteries at 100 uM
Sus scrofa [4] = organism: Sus scrofa; test: Inhibition of pig coronary artery phosphodiesterase peak I cGMP specific and calmodulin sensitive at 100 uM
Sus scrofa [5] = organism: Sus scrofa; test: Inhibition of pig coronary artery phosphodiesterase peak I cGMP specific and calmodulin sensitive; conditions: concentration not given here
Outline: as §1, with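 “arteries. Hydrolysis of 1 µM cyclic nucleotide substrate was measured at 30 °C for 30 min, with enzyme diluted to give 10-20% hydrolysis without inhibitor.” for “arteries.”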

Sus scrofa [6] = organism: Sus scrofa; test: Inhibition of pig coronary artery phosphodiesterase peak II cyclic AMP specific at 100 uM

Row | SMILES | IC50 [2] [µM] | inhibition (Sus scrofa [3]) [%] | also measured
1 | Cn1c(=O)c2nc[nH]c2n(CCO)c1=O | – | 23 | inhibition (Sus scrofa [4]): 30%
2 | CC(C)Cn1c(=O)n(C)c(=O)c2[nH]c(CCCO)nc21 | 11 | 29 | –
3 | C=C(C)Cn1c(=O)n(C)c(=O)c2nc[nH]c21 | 10 | – | IC50 [1]: 36 µM
4 | CC(C)Cn1c(=O)n(C)c(=O)c2[nH]c(CCl)nc21 | 8.9 | 28 | –
5 | CC(C)Cn1c(=O)n(C)c(=O)c2[nH]c(CCC(=O)O)nc21 | 45 | 12 | –
6 | CC(C)Cn1c(=O)n(C)c(=O)c2[nH]c(N(C)C)nc21 | 1.6 | 33 | –
7 | CC(C)CCn1c(=O)c2[nH]cnc2n(CC(C)C)c1=O | 86 | – | IC50 [1]: 17 µM
8 | Cn1c(=O)c2nc[nH]c2n(C)c1=O [THEOPHYLLINE] | 100 | – | –
9 | CC(C)Cn1c(=O)n(C)c(=O)c2[nH]c(CO)nc21 | 9.4 | – | IC50 [1]: 283 µM
10 | C=C(C)Cn1c(=O)n(CCC(C)C)c(=O)c2nc[nH]c21 | – | 42 | inhibition (Sus scrofa [4]): 38%
11 | CC(C)Cn1c(=O)n(CC(=O)O)c(=O)c2[nH]cnc21 | – | 1.9 | inhibition (Sus scrofa [5]): 2.4%
12 | CC(C)Cn1c(=O)n(C)c(=O)c2[nH]nnc21 | – | – | inhibition (Sus scrofa [6]): 1%; inhibition (Sus scrofa [4]): 35%
13 | CC(=O)OCCn1c(=O)n(C)c(=O)c2nc[nH]c21 | – | 27 | inhibition (Sus scrofa [4]): 43%

Continued, in another order:

Row | IC50 [2] [µM] | inhibition (Sus scrofa [3]) [%] | SMILES | also measured
14 | 25 | – | C=CCn1c(=O)n(C)c(=O)c2nc[nH]c21 | IC50 [1]: 52 µM
15 | 6.3 | 21 | CC(C)=CCc1nc2c([nH]1)c(=O)n(C)c(=O)n2CC(C)C | –
16 | – | 40 | COC(=O)Cn1c(=O)c2nc[nH]c2n(CC(C)C)c1=O | inhibition (Sus scrofa [4]): 26%
17 | 1.2 | 39 | CNc1nc2c(=O)n(C)c(=O)n(CC(C)C)c2[nH]1 | –
18 | 5.2 | – | COCc1nc2c([nH]1)c(=O)n(C)c(=O)n2CC(C)C | IC50 [1]: 212 µM
19 | 9.8 | 30 | COC(=O)CCc1nc2c(=O)n(C)c(=O)n(CC(C)C)c2[nH]1 | –
